These results are taken from paper PMC5987874 (The Journal of General Physiology, 2018).

The pIC50 is the IC50 on a negative log10 scale, so that one unit is a factor of ten. A word on the IC50: it is the concentration at which inhibition is half-maximal.

Assay in all cases: Whole-cell voltage clamp, Zn^2+ modulation of GAQ gating
Holding throughout (format): cell-based

In experiment [1] the target is T1, human Hv1 E119H-H140A-H193A (Homo sapiens, UniProt Q96D96, E119H/H140A/H193A).
T1 sequence (Q96D96 1-273 E119H/H140A/H193A): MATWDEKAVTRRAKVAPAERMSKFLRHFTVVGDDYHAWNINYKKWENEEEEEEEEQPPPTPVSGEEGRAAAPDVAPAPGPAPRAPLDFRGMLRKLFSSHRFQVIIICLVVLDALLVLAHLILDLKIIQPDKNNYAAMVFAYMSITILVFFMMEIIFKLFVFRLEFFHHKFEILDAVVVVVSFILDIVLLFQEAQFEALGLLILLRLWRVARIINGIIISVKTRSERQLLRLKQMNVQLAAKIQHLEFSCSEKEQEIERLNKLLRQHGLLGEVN
The method in brief:
(§1)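 Whole-cell patch clamp at ~21°C. Pipette and bath (mM): ~80 TMA-MeSO3, 100 Bis-Tris, 8 HCl, pH 6.5, 310–320 mOsm. ZnCl2 was diluted into bath solution and applied by gravity superfusion, at least 2 min per change. Test step voltage was set per construct from its V0.5. G_STEP = end-of-step current/(V−V_REV). Effect = 1 − G_Zn/G_control, fitted to the Hill equation. IC50 and nH are means ± SEM from separate cells. ΔpIC50 was tested by unpaired t test, P<0.05.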

The next experiment has as its target T2, human Hv1 D185H-H193A (Homo sapiens, UniProt Q96D96, D185H/H193A).
T2 sequence (Q96D96 1-273 D185H/H193A): T1 sequence (Q96D96 1-273 E119H/H140A/H193A) with H119E, A140H, D185H
The method in brief:
as §1

The target in experiment [2] is T3, human Hv1 D123H (D^1.62H) (Homo sapiens, UniProt Q96D96, D123H).
T3 sequence (Q96D96 1-273 D123H): T1 sequence (Q96D96 1-273 E119H/H140A/H193A) with H119E, D123H, A140H, A193H
The method in brief: as §1

Where [3] appears, read: VSTEP 80 mV, calculated as log (IC50).
[4] abbreviates: read-out: Mean IC50 @ VSTEP, VSTEP 80 mV, pH 6.5, mean of fits in separate cells.

Structures are written as SMILES. Residue numbers refer to the chain shown, from its start. Several values for one entry are separate records, joined by “and”; a condition that tells them apart may be missing. Equal entries are not always repeated. Where two headings read alike, the source gives them in different places.

Consider `[Cl-].[Cl-].[Zn+2]` [Zn^2+, ZnCl2], for which the “Mean ΔpIC50 = (pIC50_1 - pIC50_2)” value in experiment [1] (E119H-H140A-H193A vs H140A-H193A, positive = increase in Zn^2+ potency) was 2.4 and 2.39; on human Hv1 D185H-H193A (D185H-H193A vs D185H), −0.84; on human Hv1 D185H-H193A (D185H-H193A vs H193A) it was 0.52; in experiment [2] (D123H vs WT), 0.11. The “nH, fit of the mean data to a Hill function” value in experiment [1] (Fig. 4A) was found to be 0.7; at human Hv1 D185H-H193A (Fig. 4D), 0.6; in experiment [2] (Fig. 4B), 0.8. Further, the figures for the Hill value (in experiment [1] (VSTEP 60 mV); on human Hv1 D185H-H193A (VSTEP 80 mV); in experiment [2] (VSTEP 80 mV)) were 0.84, 0.60 and 0.95, respectively. Also, the pIC50 in experiment [1] (VSTEP 60 mV, calculated as log (IC50)) is 5.15; on human Hv1 D185H-H193A (setting [3]), −4.54; in experiment [2] (setting [3]), 5.56. The “change of Zn^2+ IC50” value in experiment [1] (from H140A-H193A to E119H-H140A-H193A) was 2.4 fold. Moreover, the IC50 in experiment [1] (read-out: IC50, fit of the mean data to a Hill function, Fig. 4A) turned out to be 7.6 µM; in experiment [1] (read-out: Mean IC50 @ VSTEP, VSTEP 60 mV, pH 6.5, mean of fits in separate cells) it was 7.3 µM; at human Hv1 D185H-H193A (read-out: IC50, fit of the mean data to a Hill function, Fig. 4D) it was 26.7 µM; at human Hv1 D185H-H193A (setting [4]), 37.9 µM; in experiment [2] (read-out: IC50, fit of the mean data to a Hill function, Fig. 4B) it was 2.5 µM; in experiment [2] (setting [4]) it was 4.3 µM.
